Ab BasE inh: BasE siderophore enzyme inhibitors, primary screen, biochemical, Acinetobacter baumannii ATCC 17978, fluorescence polarization; purified BasE, fluorescence polarization binding displacement; 84,000 compounds, 0.1% hits; AID 485350, 2010; inhibition, % (test concentration not listed); in the data active = inhibition above about 25%, passing the limit was not always enough
KSHV LANA nucl: inhibitors of KSHV LANA-nucleosome binding, primary screen, biochemical, fluorescence polarization, FITC-LANA1-23, chicken nucleosomes. FITC-LANA1-23 / chicken nucleosome fluorescence polarization; active compounds read low. z-score (test concentration not listed). 51,000 compounds, 0.3% hits. AID 720717, 2013;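 active = both repeat wells score below -2 in polarization z-score versus plate sample wells, excluding overly bright wells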
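System – purified chicken nucleosomes with FITC-labelled LANA N-terminal peptide (1-23) · Amount – 240 nM purified chicken nucleosomes (480 nM peptide binding sites), final · Also added – 50 nM FITC-LANA1-23 probe · Medium – TEN-BT buffer, pH 7.5 · Incubation – compound with peptide–nucleosome mix 10–45 min at room temperature · Detection – fluorescence polarization, ex 480 nm, em 535 nm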
Each line names hits and unclear results; the compound was inactive in the other large screens; ! = not active in a repeat. The sample as a whole holds a higher share of hits than the screen did.

O=C(O)CSc1nnc2n1-c1ccc(Cl)cc1NN2	KSHV LANA nucl -5.56
Cc1ccc(C)n1-c1ccsc1C(=O)CC#N	none (no result: Ab BasE inh)
O=C1NC(=O)/C(=C\c2cn(Cc3ccccc3F)c3ccccc23)N1	none (no result: KSHV LANA nucl)
Cn1nc(-c2ccc(F)cc2)nc2c(=O)n(C)c(=O)nc1-2	KSHV LANA nucl -4.84
Cc1noc(N)c1C(=O)OCc1ccc(C#N)cc1	none (no result: KSHV LANA nucl)
CCCOc1ccc(C2C3CN(CC)CC=C3C(C#N)=C(N)C2(C#N)C#N)cc1OC (stereo not given)	none
c1cncc(NCc2ccco2)c1	none (no result: KSHV LANA nucl)
O=C(Cc1nncn1-c1ccccc1)c1ccc(O)cc1O	Ab BasE inh 33.0 (no result: KSHV LANA nucl)
COC1C(OC)N(S(C)(=O)=O)CCN1S(C)(=O)=O (stereo not given)	none
CCCN1CC=C2C(C#N)=C(N)C(C#N)(C#N)C(c3ccc(F)cc3F)C2C1 (stereo not given)	KSHV LANA nucl -4.5
C=C(C)COc1ccc2c(CCCC)cc(=O)oc2c1	none
COc1cccc(NC(=O)C(c2ccccc2)N2CCN(S(=O)(=O)c3ccccc3)CC2)c1 (stereo not given)	none (no result: KSHV LANA nucl)
N#C/C(=C/c1ccc(-c2cc(C(=O)O)ccc2Cl)o1)C(=O)NCCc1c[nH]c2ccccc12	Ab BasE inh 30.8
O=C(O)c1ccccc1-c1ccccc1C(=O)O	none
O=C1CCC(=O)N1c1nccs1	none (no result: KSHV LANA nucl)
CC(=O)Nc1ccc(-c2nc3cc(C)ccc3o2)cc1	none
O=C(CCS(=O)(=O)Cc1ccccc1)Nc1ccc(F)cc1F	none
COC(=O)c1cc(S(=O)(=O)N(C)CC2COc3ccccc3O2)cn1C (stereo not given)	none
Cc1cc(NCCN(C)C)c2ccccc2n1	KSHV LANA nucl -2.16
c1ccc2c(c1)nnn2CNCn1nnc2ccccc21	none
COC(=O)C1Sc2[nH]c(=O)sc2C(c2ccc(OC)cc2)C1C(=O)OC (stereo not given)	none (no result: KSHV LANA nucl)
Cc1cc2c(c(=O)[nH]1)C(c1ccncc1)C(C#N)=C(N)O2 (stereo not given)	none
O=C(Nc1cccc(-c2nn[nH]n2)c1)c1cccc(C(F)(F)F)c1	none
CC(=O)N(C(C)=O)N1C(=O)c2cccc3c(N4CCOCC4)ccc(c23)C1=O	none (no result: KSHV LANA nucl)
N=c1c2c(F)cccc2ncn1NC(=O)c1ccncc1	none
Cc1ccnc(SCC(=O)c2ccc(Br)cc2)n1	Ab BasE inh 43.7
O=C1C(c2ccnc3ccccc23)=C(O)c2ccccc21	KSHV LANA nucl -4.18
O=C(c1ccc(-c2nc3ccccc3s2)o1)N1CCCCCC1	none (no result: KSHV LANA nucl)
CC(C)(C)OC(=O)N1CC=C2C(C1)C(c1cccc(F)c1)C(C#N)=C(N)C2(C#N)C#N (stereo not given)	none
Cc1ccc(NC(=O)C2C3C=CC4(O3)C2C(=O)N(c2ccccc2F)C4C(=O)NC2CCCC2)cc1 (stereo not given)	none
CCCCC/C=C\C/C=C\C/C=C\C/C=C\CCCC(=O)OC(CO)CO	KSHV LANA nucl -2.11
O=C(NN1C(=O)/C(=C\C=C\c2ccco2)SC1=S)c1ccccc1O	none
CCCCOc1ccc(-c2nnn(C(C)(C)C(=O)O)n2)cc1	none
CSc1ccccc1NC1=NCCC1	none (no result: KSHV LANA nucl)
O=C(OCC(=O)N1CCCCC1)c1cc(=O)[nH]c(=O)[nH]1	none (no result: KSHV LANA nucl)
COc1cccc(-c2csc(N3CCN(C(=S)NCc4ccco4)CC3)n2)c1	none
Cc1ccc(C)n1-c1cc(Cl)ccc1C(=O)O	Ab BasE inh 84.9
NC(=O)CC12CC3CC(C1)CC(CC(N)=O)(C3)C2	Ab BasE inh 56.6
O=C(/C=C/c1ccccc1)Nc1cccnc1	Ab BasE inh 36.0 (no result: KSHV LANA nucl)
CCOC(=O)c1cc2c(=O)n3ccccc3nc2n(C2CCCCC2)c1=NC(=O)c1cccnc1	KSHV LANA nucl -2.58
CC(C)C(C(=O)O)N1C(=O)/C(=C/C=C/c2ccco2)SC1=S (stereo not given)	none
COCCNC(=O)c1cc(Br)c(C)c(C)c1C	KSHV LANA nucl -2.43
N=C1/C(=C\c2cn(CCOc3ccccc3Cl)c3ccccc23)C(=O)N=C2SC=NN12	KSHV LANA nucl -3.43
CCC(C)c1ccc(O)c(NC(=O)c2cccnc2)c1 (stereo not given)	none (no result: KSHV LANA nucl)
CC1=C(C(=O)Nn2cnc3cccc(F)c3c2=N)Sc2ccccc2N1	Ab BasE inh 35.6 (no result: KSHV LANA nucl)
COc1cccc(C(=O)Nc2nc3cc4c(cc3s2)OCO4)c1	none
COc1cccc2c1C(=O)c1c(O)c3c(c(O)c1C2=O)C[C@@](O)(C(=O)CO)C[C@@H]3O[C@H]1C[C@H](N)[C@H](O)[C@H](C)O1	KSHV LANA nucl -8.45!
CN(Cc1ccccc1)c1nc(-c2ccccc2)cs1	none
CCOC(=O)c1cc(-c2ccc(/C=C(\C#N)C(N)=C(C#N)C#N)o2)ccc1Cl	KSHV LANA nucl -4.52
CCn1c(O)c(C=Nc2cccc(O)c2)sc1=S	KSHV LANA nucl -2.41
CCC(=O)Nn1cnc2c(cnn2-c2ccccc2)c1=O	KSHV LANA nucl -2.23
O=c1c(O)c(-c2ccc(O)c(O)c2)oc2cc(O)cc(O)c12	Ab BasE inh 28.6!
N#C/C(=C\c1ccc(-c2cccc(Cl)c2)o1)C(N)=O	none
CC(C)C(=O)Nc1cccc(-c2nc3ccccc3o2)c1	none

Bioassay records (PubChem)
